Measured values from ChEMBL document CHEMBL1770048, “Synthesis and biological evaluation of a diazepanone-based library of liposidomycins analogs as MraY inhibitors” (Eur J Med Chem, 2011).

How the values were obtained:
[1] = Inhibition of Staphylococcus aureus MurG after 30 mins
Summary of the method: (§1)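 MurG reaction in 12.5 μl: 200 mM Tris-HCl pH 7.5, 10 mM MgCl₂, 16 μM UDP-[¹⁴C]GlcNAc, 16 μM lipid I analog, 30% (v/v) DMSO (final) plus MurG. Run 30 min at 37 °C, stopped by 3 min boiling, lyophilized, redissolved in 2-propanol/NH₄OH/water (6:3:1). Lipid II resolved by silica TLC in the same solvent and counted by radioactivity scanning. Residual activity versus no-inhibitor control; IC50 from 7 concentrations.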

[2] = biological target: T1, Phospho-N-acetylmuramoyl-pentapeptide-transferase (Staphylococcus aureus, UniProt P0C1R8); test: Inhibition of Staphylococcus aureus MraY after 30 mins
T1 sequence (P0C1R8 whole entry): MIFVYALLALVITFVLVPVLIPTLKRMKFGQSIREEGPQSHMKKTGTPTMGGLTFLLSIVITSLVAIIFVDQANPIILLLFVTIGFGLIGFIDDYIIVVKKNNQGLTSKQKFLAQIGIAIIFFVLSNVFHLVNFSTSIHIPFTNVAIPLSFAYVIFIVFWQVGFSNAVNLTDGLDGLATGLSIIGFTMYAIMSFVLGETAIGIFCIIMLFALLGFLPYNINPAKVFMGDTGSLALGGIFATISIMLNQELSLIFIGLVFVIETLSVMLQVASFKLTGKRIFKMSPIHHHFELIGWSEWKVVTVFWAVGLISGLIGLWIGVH
Summary of the method: (§2)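 Started with enzyme, 30 min at 37 °C with shaking, stopped at 100 °C for 1 min. Lipid I separated from substrate by silica TLC (2-propanol/NH₄OH/water 6:3:1), spots quantified by radioactivity scanning. Residual activity relative to no-inhibitor control; IC50 from 7 inhibitor concentrations.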

[3] = biological target: T2, Phospho-N-acetylmuramoyl-pentapeptide-transferase (Staphylococcus aureus) (UniProt P0C1R8); test: Inhibition of Staphylococcus aureus MraY assessed as residual activity of enzyme at 1 mM after 30 mins; summary of the method: as §2
T2 sequence (whole entry): T1 sequence (P0C1R8 whole entry)

[4] = system: Staphylococcus aureus; test: Inhibition of Staphylococcus aureus MurG assessed as residual activity of enzyme at 2 mM after 30 mins; summary of the method: as §1
[5] = system: Staphylococcus aureus; test: Inhibition of Staphylococcus aureus MurG assessed as residual activity of enzyme at 1 mM after 30 mins; summary of the method: as §1
[6] = biological target: T2, Phospho-N-acetylmuramoyl-pentapeptide-transferase (Staphylococcus aureus); test: Inhibition of Staphylococcus aureus MraY assessed as residual activity of enzyme at 2 mM after 30 mins; settings: 1 mM, in the assay text read “at 1 mM” for “at 2 mM”; summary of the method: as §2

`CCCCCCCCCCCCCCCC(=O)O[C@H]1CN(CCCCCn2ccc(=O)[nH]c2=O)[C@@H](CO[C@@H]2O[C@H](CN)[C@@H](O)[C@H]2O)C(=O)N[C@@H]1CO[C@@H]1O[C@H](CN)[C@@H](O)[C@H]1O` showed an IC50 [1] of 130 µM and an IC50 [2] of 2800 µM.

Molecule `CCCCCCCCCCCCCCCC(=O)O[C@H]1CN(C)[C@@H](CO[C@@H]2O[C@H](CN)[C@@H](O)[C@H]2O)C(=O)N[C@@H]1CO` has an Activity [3] of 75% and an Activity [4] of 100%.

`CCCCCCCCCCCCCCCC(=O)O[C@H]1CN(CCCCCn2ccc(=O)[nH]c2=O)[C@@H](CO)C(=O)N[C@@H]1CO[Si](c1ccccc1)(c1ccccc1)C(C)(C)C` showed an Activity [4] of 66% and an IC50 [2] of 380 µM.

For `CCCCCCCCCCCCCCCC(=O)O[C@H]1CN(CCCCCn2ccc(=O)[nH]c2=O)[C@@H](CO[C@@H]2O[C@H](CN=[N+]=[N-])[C@H]3OC(CC)(CC)O[C@@H]23)C(=O)N[C@@H]1CO[Si](c1ccccc1)(c1ccccc1)C(C)(C)C`, the Activity [4] was 100% and the IC50 [2] was 190 µM.

`CCCCCCCCCCCCCCCC(=O)O[C@H]1CN(CCCCCn2ccc(=O)[nH]c2=O)[C@@H](CO[C@@H]2O[C@H](CN=[N+]=[N-])[C@H]3OC(CC)(CC)O[C@@H]23)C(=O)N[C@@H]1CO[C@@H]1O[C@H](CN=[N+]=[N-])[C@H]2OC(CC)(CC)O[C@@H]12` showed an Activity [4] of 87% and an IC50 [2] of 420 µM.

For `CC(C)(C)[Si](OC[C@H]1NC(=O)[C@H](COCc2ccccc2)N(CCCCCn2ccc(=O)[nH]c2=O)C[C@@H]1O)(c1ccccc1)c1ccccc1`, the Activity [5] was 100% and the IC50 [2] was 1600 µM.

In the case of `CCCCCCCCCCCCCCCC(=O)O[C@H]1CN(C)[C@@H](CO[C@@H]2O[C@H](CN)[C@@H](O)[C@H]2O)C(=O)N[C@@H]1CO[Si](c1ccccc1)(c1ccccc1)C(C)(C)C`, the Activity [6] is reported as 66% and the IC50 [1] is reported as 150 µM.

Molecule `CCCCCCCCCCCCCCCC(=O)O[C@H]1CN(CCCCCn2ccc(=O)[nH]c2=O)[C@@H](CO[C@@H]2O[C@H](CN)[C@@H](O)[C@H]2O)C(=O)N[C@@H]1CO[Si](c1ccccc1)(c1ccccc1)C(C)(C)C` has an IC50 [1] of 185 µM and an IC50 [2] of 120 µM.

Molecule `CCCCCCCCCCCCCCCC(=O)O[C@H]1CN(CCCCCn2ccc(=O)[nH]c2=O)[C@@H](CO)C(=O)N[C@@H]1CO` has an Activity [4] of 100% and an IC50 [2] of 270 µM.

`CCCCCCCCCCCCCCCC(=O)O[C@H]1CN(CCCCCn2ccc(=O)[nH]c2=O)[C@@H](COCc2ccccc2)C(=O)N[C@@H]1CO[Si](c1ccccc1)(c1ccccc1)C(C)(C)C` gave an Activity [4] of 100% and an IC50 [2] of 1400 µM.

Work on `CCCCCCCCCCCCCCCC(=O)O[C@H]1CN(C)[C@@H](CO[C@@H]2O[C@H](CN)[C@H]3OC(CC)(CC)O[C@@H]23)C(=O)N[C@@H]1CO[Si](c1ccccc1)(c1ccccc1)C(C)(C)C` yielded an IC50 [2] of 1000 µM.

For `CCCCCCCCCCCCCCCC(=O)O[C@H]1CN(CCCCCn2ccc(=O)[nH]c2=O)[C@@H](CO[C@@H]2O[C@H](CN)[C@@H](O)[C@H]2O)C(=O)N[C@@H]1CO`, the IC50 [1] was 530 µM and the IC50 [2] was 220 µM.

Work on `CCCCCCCCCCCCCCCC(=O)O[C@H]1CN(CCCCCn2ccc(=O)[nH]c2=O)[C@@H](CO[C@@H]2O[C@H](CN)[C@H]3OC(CC)(CC)O[C@@H]23)C(=O)N[C@@H]1CO[C@@H]1O[C@H](CN)[C@H]2OC(CC)(CC)O[C@@H]12` yielded an IC50 [1] of 100 µM and an IC50 [2] of 310 µM.

`CCCCCCCCCCCCCCCC(=O)O[C@H]1CN(C)[C@@H](CO)C(=O)N[C@@H]1CO` gave an IC50 [2] of 1740 µM.

Molecule `CCCCCCCCCCCCCCCC(=O)O[C@H]1CN(CCCCCn2ccc(=O)[nH]c2=O)[C@@H](CO[C@@H]2O[C@H](CN)[C@H]3OC(CC)(CC)O[C@@H]23)C(=O)N[C@@H]1CO[Si](c1ccccc1)(c1ccccc1)C(C)(C)C` has an IC50 [1] of 110 µM and an IC50 [2] of 620 µM.
